Test results: ChEMBL document CHEMBL5661979, “Pharmacological inhibition of BMK1 suppresses tumor growth through promyelocytic leukemia protein” (Cancer Cell, 2010)

How the values were obtained:
[1] = molecular target: Serine/threonine-protein kinase PRP4 homolog (Homo sapiens, UniProt Q13523); assay: Inhibition of PRP4 in human HeLa cells lysate pre incubated for 15 mins followed by ATP acyl phosphate probe addition and measured after 10 mins by LC-MS/MS analysis; type: subcellular
[2] = molecular target: Serine/threonine-protein kinase N2 (Homo sapiens, UniProt Q16513); assay: Inhibition of PKN2 in human HeLa cells lysate pre incubated for 15 mins followed by ATP acyl phosphate probe addition and measured after 10 mins by LC-MS/MS analysis; type: subcellular
[3] = molecular target: T1, Serine/threonine-protein kinase Sgk3 (Homo sapiens) (UniProt Q96BR1); assay: Inhibition of SGK3 in human HeLa cells lysate at 2 uM pre incubated for 15 mins followed by ADP acyl phosphate probe addition and measured after 10 mins by LC-MS/MS analysis relative to control; type: subcellular; conditions: time 25.0 min
T1 sequence (whole entry): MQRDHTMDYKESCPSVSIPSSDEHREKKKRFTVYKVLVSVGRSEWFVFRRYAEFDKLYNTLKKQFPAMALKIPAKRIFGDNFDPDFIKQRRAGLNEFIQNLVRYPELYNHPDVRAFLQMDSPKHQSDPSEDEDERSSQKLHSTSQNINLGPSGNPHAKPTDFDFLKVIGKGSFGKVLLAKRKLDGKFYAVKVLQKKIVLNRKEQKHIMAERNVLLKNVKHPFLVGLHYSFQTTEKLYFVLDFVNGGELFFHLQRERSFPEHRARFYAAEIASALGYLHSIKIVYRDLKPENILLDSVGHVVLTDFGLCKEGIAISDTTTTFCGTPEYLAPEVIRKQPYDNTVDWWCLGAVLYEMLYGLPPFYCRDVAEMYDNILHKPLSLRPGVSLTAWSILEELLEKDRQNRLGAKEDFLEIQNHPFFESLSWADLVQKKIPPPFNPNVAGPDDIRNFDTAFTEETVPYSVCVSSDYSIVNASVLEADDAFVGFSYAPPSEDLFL

[4] = molecular target: Ribosomal protein S6 kinase alpha-1 (Homo sapiens, UniProt Q15418); assay: Inhibition of RSK1 domain 2 K1 site in human HeLa cells lysate at 2 uM pre incubated for 15 mins followed by ADP acyl phosphate probe addition and measured after 10 mins by LC-MS/MS analysis relative to control; type: subcellular; conditions: time 25.0 min
[5] = molecular target: T2, Mixed lineage kinase domain-like protein (Homo sapiens) (UniProt Q8NB16); assay: Inhibition of MLKL in human HeLa cells lysate at 10 uM pre incubated for 15 mins followed by ATP acyl phosphate probe addition and measured after 10 mins by LC-MS/MS analysis relative to control; type: subcellular; conditions: time 25.0 min
T2 sequence (whole entry): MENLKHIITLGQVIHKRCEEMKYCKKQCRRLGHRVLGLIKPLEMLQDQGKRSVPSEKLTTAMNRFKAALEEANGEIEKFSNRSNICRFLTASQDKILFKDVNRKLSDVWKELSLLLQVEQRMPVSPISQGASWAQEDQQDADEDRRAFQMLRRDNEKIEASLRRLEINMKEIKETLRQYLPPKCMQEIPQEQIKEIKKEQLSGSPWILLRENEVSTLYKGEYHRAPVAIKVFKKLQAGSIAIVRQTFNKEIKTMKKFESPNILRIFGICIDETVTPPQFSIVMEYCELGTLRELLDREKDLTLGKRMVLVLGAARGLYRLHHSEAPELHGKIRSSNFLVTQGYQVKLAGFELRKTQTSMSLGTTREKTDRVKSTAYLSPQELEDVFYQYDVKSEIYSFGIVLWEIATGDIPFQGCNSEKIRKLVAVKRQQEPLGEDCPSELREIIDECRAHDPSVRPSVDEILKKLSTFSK

[6] = molecular target: Serine-protein kinase ATM (Homo sapiens, UniProt Q13315); assay: Inhibition of ATM in human HeLa cells lysate at 2 uM pre incubated for 15 mins followed by ADP acyl phosphate probe addition and measured after 10 mins by LC-MS/MS analysis relative to control; type: subcellular; conditions: time 25.0 min
Procedure, shortened: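 KiNativ-type profiling in HeLa lysate (5 mg/mL total protein). Lysate preincubated 15 min with inhibitor at 50, 10, 2, 0.8 or 0 μM, then ATP or ADP acylphosphate probe added (5 μM final) for 10 min. Reaction stopped with urea and analysed by targeted MS, using up to four fragment ions per kinase peptide-probe conjugate. % inhibition calculated against untreated lysate. Duplicate reactions.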

[7] = Inhibition of MSK1/2 in human HeLa cells lysate at 2 uM pre incubated for 15 mins followed by ADP acyl phosphate probe addition and measured after 10 mins by LC-MS/MS analysis relative to control; conditions: 25 min, condition cancer
[8] = molecular target: T3, Phosphatidylinositol 5-phosphate 4-kinase type-2 alpha (Homo sapiens) (UniProt P48426); assay: Inhibition of PIP5K2A in human HeLa cells lysate at 2 uM pre incubated for 15 mins followed by ATP acyl phosphate probe addition and measured after 10 mins by LC-MS/MS analysis relative to control; type: subcellular; conditions: time 25.0 min
T3 sequence (whole entry): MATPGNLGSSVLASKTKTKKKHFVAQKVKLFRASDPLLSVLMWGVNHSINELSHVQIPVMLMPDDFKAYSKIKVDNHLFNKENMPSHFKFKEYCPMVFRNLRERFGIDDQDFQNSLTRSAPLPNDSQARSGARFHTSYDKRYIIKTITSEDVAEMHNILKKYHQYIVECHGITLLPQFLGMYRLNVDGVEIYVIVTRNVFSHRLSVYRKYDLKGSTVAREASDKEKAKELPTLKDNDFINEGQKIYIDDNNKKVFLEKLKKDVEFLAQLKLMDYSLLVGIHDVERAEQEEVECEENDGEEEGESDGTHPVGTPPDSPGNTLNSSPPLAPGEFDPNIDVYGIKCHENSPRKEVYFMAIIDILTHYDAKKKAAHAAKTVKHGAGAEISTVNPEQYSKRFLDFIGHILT

[9] = Inhibition of CDK5/PRKX/PRKY in human HeLa cells lysate at 2 uM pre incubated for 15 mins followed by ADP acyl phosphate probe addition and measured after 10 mins by LC-MS/MS analysis relative to control; conditions: 25 min, condition cancer
Procedure, shortened: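 KiNativ profiling in HeLa lysate (5 mg/mL total protein). Lysate incubated 15 min with inhibitor at 50, 10, 2, 0.8 or 0 μM. ATP or ADP acylphosphate probe then added (5 μM final) and reacted 10 min. Reaction stopped with urea and analysed by targeted MS, using up to four fragment ions per kinase peptide-probe conjugate. % inhibition taken against untreated lysate. Run in duplicate.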

[10] = Inhibition of MST4/YSK1 in human HeLa cells lysate at 2 uM pre incubated for 15 mins followed by ADP acyl phosphate probe addition and measured after 10 mins by LC-MS/MS analysis relative to control; conditions: 25 min, condition cancer
[11] = molecular target: Tyrosine-protein kinase ABL (Homo sapiens, UniProt P00519+P42684); assay: Inhibition of ABL1/2 in human HeLa cells lysate at 2 uM pre incubated for 15 mins followed by ATP acyl phosphate probe addition and measured after 10 mins by LC-MS/MS analysis relative to control; type: subcellular; conditions: time 25.0 min
Procedure, shortened: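 HeLa cell lysates (5 mg/mL total protein) were preincubated with inhibitor at 0, 0.8, 2, 10 or 50 μM for 15 min. ATP or ADP acylphosphate probe was then added (5 μM final) for 10 min, and reactions were stopped with urea. Up to four fragment ions per kinase probe-peptide were quantified by targeted MS. % inhibition was taken relative to untreated lysate. Run in duplicate.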

Chain of Ribosomal protein S6 kinase alpha-1 (Q15418 whole entry, the tested form may be a part): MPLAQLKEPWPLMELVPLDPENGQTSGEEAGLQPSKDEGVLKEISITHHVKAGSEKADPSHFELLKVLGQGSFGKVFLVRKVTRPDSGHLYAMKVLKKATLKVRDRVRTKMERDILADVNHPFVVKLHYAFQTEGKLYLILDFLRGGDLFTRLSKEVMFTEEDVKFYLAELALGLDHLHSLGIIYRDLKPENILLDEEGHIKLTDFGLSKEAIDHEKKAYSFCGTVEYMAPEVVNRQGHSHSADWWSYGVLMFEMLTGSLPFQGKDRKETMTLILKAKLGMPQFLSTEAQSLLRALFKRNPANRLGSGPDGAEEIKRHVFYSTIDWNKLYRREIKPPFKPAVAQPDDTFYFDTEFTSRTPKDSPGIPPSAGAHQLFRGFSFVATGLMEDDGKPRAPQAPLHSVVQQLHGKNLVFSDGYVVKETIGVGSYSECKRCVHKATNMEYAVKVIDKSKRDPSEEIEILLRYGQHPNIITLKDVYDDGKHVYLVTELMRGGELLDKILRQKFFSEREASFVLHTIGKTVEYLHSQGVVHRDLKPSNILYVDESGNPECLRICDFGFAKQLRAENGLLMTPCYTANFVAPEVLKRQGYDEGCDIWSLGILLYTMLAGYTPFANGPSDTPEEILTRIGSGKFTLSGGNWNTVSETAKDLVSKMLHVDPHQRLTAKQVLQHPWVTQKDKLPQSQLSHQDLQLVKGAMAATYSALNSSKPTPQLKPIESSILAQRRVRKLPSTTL
Chain of Serine-protein kinase ATM (Q13315 whole entry, the tested form may be a part): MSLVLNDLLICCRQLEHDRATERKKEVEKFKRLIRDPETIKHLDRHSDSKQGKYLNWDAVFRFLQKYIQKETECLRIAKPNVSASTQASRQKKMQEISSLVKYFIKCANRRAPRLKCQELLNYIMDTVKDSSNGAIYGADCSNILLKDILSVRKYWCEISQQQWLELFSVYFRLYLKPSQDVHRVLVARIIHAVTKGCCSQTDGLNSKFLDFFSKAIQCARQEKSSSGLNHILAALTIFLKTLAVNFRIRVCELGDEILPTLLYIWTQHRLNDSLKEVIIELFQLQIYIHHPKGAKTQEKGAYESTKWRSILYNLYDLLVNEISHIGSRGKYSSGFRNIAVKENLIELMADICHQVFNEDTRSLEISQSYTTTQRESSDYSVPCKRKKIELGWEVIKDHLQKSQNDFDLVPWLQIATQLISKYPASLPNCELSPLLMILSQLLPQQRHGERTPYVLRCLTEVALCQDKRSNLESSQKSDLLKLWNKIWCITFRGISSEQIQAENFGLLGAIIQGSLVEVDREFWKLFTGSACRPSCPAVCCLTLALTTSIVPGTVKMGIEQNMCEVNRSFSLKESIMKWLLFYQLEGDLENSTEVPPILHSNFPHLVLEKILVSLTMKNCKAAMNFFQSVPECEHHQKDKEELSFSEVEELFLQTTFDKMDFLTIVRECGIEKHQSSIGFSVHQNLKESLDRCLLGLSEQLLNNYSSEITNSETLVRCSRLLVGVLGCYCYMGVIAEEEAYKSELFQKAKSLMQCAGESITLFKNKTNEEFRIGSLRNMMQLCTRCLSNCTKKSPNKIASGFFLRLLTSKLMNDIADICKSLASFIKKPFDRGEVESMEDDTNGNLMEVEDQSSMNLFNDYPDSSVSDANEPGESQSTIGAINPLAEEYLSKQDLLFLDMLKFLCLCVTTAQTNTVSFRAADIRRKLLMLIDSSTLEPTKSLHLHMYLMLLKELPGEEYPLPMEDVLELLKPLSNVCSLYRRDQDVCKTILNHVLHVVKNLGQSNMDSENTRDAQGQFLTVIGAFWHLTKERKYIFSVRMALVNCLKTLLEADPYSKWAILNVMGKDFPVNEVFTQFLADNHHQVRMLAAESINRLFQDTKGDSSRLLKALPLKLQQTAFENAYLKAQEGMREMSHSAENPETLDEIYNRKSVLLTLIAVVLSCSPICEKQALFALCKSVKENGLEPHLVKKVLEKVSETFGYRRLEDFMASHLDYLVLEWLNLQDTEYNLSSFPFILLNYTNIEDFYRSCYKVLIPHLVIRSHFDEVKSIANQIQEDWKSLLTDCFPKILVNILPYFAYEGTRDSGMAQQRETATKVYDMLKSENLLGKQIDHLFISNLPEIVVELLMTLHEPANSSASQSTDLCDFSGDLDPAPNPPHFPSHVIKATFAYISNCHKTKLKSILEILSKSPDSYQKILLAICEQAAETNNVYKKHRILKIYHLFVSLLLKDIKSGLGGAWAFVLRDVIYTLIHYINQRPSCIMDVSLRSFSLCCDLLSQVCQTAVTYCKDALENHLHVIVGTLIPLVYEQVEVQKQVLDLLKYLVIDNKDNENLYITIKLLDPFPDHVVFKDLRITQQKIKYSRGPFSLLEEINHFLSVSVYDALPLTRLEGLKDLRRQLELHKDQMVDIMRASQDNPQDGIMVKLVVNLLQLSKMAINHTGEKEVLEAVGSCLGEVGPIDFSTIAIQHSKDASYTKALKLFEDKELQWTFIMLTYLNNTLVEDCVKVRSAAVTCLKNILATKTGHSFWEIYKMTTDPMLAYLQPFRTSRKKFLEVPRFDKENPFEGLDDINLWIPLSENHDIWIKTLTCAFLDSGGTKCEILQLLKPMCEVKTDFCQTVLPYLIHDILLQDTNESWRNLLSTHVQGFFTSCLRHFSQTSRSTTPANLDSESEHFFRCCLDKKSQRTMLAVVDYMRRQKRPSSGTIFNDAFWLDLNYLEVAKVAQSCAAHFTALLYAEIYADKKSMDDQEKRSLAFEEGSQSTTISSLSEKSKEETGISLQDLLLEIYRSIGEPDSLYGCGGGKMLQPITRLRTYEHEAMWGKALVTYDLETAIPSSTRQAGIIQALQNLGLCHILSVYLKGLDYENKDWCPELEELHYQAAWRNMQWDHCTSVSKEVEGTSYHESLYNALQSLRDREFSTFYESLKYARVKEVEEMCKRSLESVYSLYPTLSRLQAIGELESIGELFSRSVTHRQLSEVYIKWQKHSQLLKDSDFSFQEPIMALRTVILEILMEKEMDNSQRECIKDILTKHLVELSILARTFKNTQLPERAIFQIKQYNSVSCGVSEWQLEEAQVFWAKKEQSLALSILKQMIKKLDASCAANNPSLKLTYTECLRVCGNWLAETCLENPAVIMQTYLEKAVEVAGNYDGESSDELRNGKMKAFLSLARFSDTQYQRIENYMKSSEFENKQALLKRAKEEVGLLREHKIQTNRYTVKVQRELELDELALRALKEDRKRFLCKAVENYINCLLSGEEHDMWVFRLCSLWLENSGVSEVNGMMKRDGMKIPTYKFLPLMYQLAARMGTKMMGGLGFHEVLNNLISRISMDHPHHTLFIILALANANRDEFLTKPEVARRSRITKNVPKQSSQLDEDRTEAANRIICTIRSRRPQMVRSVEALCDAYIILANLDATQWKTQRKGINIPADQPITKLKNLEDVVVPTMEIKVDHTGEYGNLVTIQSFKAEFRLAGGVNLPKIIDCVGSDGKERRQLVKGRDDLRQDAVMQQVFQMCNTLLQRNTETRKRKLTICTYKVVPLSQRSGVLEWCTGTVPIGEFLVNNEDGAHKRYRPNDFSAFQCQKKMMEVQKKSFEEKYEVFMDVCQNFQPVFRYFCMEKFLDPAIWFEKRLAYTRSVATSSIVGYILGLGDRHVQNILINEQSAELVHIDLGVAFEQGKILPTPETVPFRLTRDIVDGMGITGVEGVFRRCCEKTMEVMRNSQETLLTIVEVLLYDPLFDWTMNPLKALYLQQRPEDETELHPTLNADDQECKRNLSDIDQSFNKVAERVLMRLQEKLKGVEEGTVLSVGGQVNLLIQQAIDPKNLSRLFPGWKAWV
Chain of Serine/threonine-protein kinase PRP4 homolog (Q13523 whole entry): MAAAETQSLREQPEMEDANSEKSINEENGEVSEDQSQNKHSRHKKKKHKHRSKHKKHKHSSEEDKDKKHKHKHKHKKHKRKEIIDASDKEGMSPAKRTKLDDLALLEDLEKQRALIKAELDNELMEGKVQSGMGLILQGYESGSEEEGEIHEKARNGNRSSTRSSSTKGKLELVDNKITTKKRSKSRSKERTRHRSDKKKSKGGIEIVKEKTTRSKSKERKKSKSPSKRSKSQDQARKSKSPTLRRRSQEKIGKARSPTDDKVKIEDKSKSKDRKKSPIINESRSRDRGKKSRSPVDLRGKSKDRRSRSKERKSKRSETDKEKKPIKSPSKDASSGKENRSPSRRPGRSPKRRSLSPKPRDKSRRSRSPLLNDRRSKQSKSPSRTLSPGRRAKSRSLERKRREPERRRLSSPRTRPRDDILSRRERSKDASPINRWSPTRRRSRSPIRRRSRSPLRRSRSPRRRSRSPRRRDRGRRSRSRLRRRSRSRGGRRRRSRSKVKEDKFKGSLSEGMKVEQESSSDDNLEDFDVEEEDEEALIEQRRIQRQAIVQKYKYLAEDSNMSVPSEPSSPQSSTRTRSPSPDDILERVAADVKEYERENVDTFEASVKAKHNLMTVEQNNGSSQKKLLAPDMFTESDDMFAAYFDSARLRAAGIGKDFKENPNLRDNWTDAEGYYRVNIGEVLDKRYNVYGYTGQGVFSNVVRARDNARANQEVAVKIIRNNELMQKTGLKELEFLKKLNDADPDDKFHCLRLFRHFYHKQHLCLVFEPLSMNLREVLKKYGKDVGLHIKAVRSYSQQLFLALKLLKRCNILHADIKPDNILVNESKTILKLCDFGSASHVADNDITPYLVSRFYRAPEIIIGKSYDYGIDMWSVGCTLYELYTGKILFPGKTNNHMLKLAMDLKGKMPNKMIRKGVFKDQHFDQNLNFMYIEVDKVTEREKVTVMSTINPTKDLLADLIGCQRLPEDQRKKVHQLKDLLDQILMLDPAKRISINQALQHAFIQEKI

SMILES: CCOc1cc(N2CCC(O)CC2)ccc1Nc1ncc2c(n1)N(C)c1ccccc1C(=O)N2C
- IC50 [1]: > 50 µM
- IC50 [2]: > 50 µM
- inhibition [3]: 16.6%
- inhibition [4]: 18%
- inhibition [5]: -9.8%
- inhibition [6]: 2.3%
- inhibition at 2 µM [7]: 23.1%
- inhibition [8]: -4.6%
- inhibition at 2 µM [9]: 9.4%
- inhibition at 2 µM [10]: 11.3%
- inhibition [11]: 11.5%
